Holding throughout (assay type): functional, cell-based
Test [1] deals with HeLa. Put plainly: Cytotoxicity against human HeLa cells after 48 hrs by MTS assay. In a few lines:
(§1)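 MTS assay in triplicate. Cells seeded at (2−5) × 10³ per well, with the number set by growth rate, and allowed to attach overnight. Medium then replaced with medium containing 0.1% DMSO or serial dilutions of compounds made from 100 mM DMSO stocks. Cisplatin served as positive control. Incubation 48 h at 37 °C in humidified 5% CO2. MTS added, then 90 min at 37 °C in the dark. IC50 derived.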

Test [2] relates to HCT-116. Put plainly: Cytotoxicity against human HCT116 cells after 48 hrs by MTS assay. The conditions noted are these: HCT-116, 48 h. The method in brief:
as §1
A general note: Formazan colour is commonly taken as a measure of viable cells.

The test system of test [3] is A549. Briefly: Cytotoxicity against human A549 cells after 48 hrs by MTS assay. The conditions noted are these: A549, 48 h. In a few lines:
as §1

For test [4], the system named is HeLa. Briefly: Cytotoxicity against human HeLa cells at 20 ug/ml after 48 hrs by MTS assay. In a few lines:
(§2)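 Cells seeded at (2−5) × 10^3 per well depending on growth rate, attached overnight, then medium replaced with medium containing test compound (serial dilutions from 100 mM DMSO stock) or 0.1% DMSO vehicle; cisplatin as positive control. Incubated 48 h at 37 °C, humidified 5% CO2. MTS added, 90 min at 37 °C in the dark, proliferation read. Triplicate.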

Test [5] deals with HCT-116. Put plainly: Cytotoxicity against human HCT116 cells at 20 ug/ml after 48 hrs by MTS assay. The method in brief:
as §2

The test system of test [6] is MCF7. Briefly: Cytotoxicity against human MCF7 cells at 20 ug/ml after 48 hrs by MTS assay. The method in brief:
as §2

The subject of test [7] is A549. Briefly: Cytotoxicity against human A549 cells at 20 ug/ml after 48 hrs by MTS assay. The method in brief: as §2
The test system of test [8] is MCF7. Put plainly: Cytotoxicity against human MCF7 cells after 48 hrs by MTS assay. The conditions noted are these: MCF7, 48 h. The method in brief:
as §2

Activity calls are given as the source filed them. No cut-off for these calls is given here.

For orientation: IC50 means the concentration at which inhibition is half-maximal. A lower IC50 goes with greater potency in that assay.

Take `COC(=O)[C@@]1(O)c2c(oc3cccc(O)c3c2=O)S[C@@H](C)[C@H]1O` [PREUSSOCHROMONE A]: the IC50 in the test on HeLa [1] came out at 25.5 µM; in the test with HCT-116 [2], 25.9 µM; with A549 [3] it was 8.34 µM.
Consider `COC(=O)[C@]1(O)[C@@H](O)[C@H](C)[C@H]2Oc3cccc(O)c3C(=O)[C@@H]21`, for which the result in the test on HeLa [4], in the test on HCT-116 [5], in the test on MCF7 [6] and in the test on A549 [7] was inactive.
Turning to `COC(=O)[C@]1(O)C(=O)[C@H](C)[C@H]2Oc3cccc(O)c3C(=O)[C@@H]21`, the result with HeLa [4], in the test with HCT-116 [5], with MCF7 [6] and in the test on A549 [7] was inactive.
As to `COC(=O)[C@]1(O)[C@H](O)[C@H](C)[C@H]2Oc3cccc(O)c3C(=O)[C@H]21`, the outcome in the test with HeLa [4], in the test on HCT-116 [5], with MCF7 [6] and in the test on A549 [7] was inactive.
For the compound `COC1=CC(=O)c2c(O)cc(OC)c3c2[C@]1(O)COC3=O` [PREUSSOCHROMONE C], the half-inhibitory concentration (IC50) in the test with HeLa [1] amounted to 30 µM; with MCF7 [8] it was 41.2 µM; with HCT-116 [2], 15.1 µM; with A549 [3] it was 5.75 µM.
In the case of `COC(=O)[C@H]1c2c(oc3cccc(O)c3c2=O)C[C@](C)(O)[C@H]1O`, the result with HeLa [4], with HCT-116 [5], in the test with MCF7 [6] and with A549 [7] was inactive.

The values are drawn from ChEMBL document CHEMBL2010734, “A thiopyranchromenone and other chromone derivatives from an Endolichenic fungus, Preussia africana” (J Nat Prod, 2012).
